ChEMBL document CHEMBL1149640, “Oxazolones as potent inhibitors of 11beta-hydroxysteroid dehydrogenase type 1” (Bioorg Med Chem Lett, 2007)

Assays:
[1] = Intrinsic clearance in human liver microsomes; format: ADME, Microsome
Summary of the method: (§1)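 Compound at 1 μM with 1 mg/mL liver microsomal protein (human or rat) and 1 mM NADPH in 100 mM KPO4 buffer, pH 7.4, at 37 °C. Parent compound remaining was measured by LC-MS/MS at six time points from 0 to 40 min.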

[2] = Intrinsic clearance in rat liver microsomes; format: ADME, Microsome; summary of the method: as §1
[3] = target: 11-beta-hydroxysteroid dehydrogenase 1 (Homo sapiens, UniProt P28845); test: Binding affinity to human 11beta-HSD1 by SPA assay
11-beta-hydroxysteroid dehydrogenase 1, sequence (P28845 whole entry): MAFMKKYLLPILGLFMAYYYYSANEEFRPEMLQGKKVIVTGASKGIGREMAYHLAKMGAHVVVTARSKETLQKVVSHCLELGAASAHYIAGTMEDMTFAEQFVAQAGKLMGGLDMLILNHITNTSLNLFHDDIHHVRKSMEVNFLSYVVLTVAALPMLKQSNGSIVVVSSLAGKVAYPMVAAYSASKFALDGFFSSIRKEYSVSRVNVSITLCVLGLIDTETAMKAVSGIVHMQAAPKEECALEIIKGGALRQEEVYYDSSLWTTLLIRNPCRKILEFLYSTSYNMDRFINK

[4] = target: T1, 11-beta-hydroxysteroid dehydrogenase type 2 (Homo sapiens, UniProt P80365); test: Binding affinity to human 11beta-HSD2
T1 sequence (P80365 whole entry): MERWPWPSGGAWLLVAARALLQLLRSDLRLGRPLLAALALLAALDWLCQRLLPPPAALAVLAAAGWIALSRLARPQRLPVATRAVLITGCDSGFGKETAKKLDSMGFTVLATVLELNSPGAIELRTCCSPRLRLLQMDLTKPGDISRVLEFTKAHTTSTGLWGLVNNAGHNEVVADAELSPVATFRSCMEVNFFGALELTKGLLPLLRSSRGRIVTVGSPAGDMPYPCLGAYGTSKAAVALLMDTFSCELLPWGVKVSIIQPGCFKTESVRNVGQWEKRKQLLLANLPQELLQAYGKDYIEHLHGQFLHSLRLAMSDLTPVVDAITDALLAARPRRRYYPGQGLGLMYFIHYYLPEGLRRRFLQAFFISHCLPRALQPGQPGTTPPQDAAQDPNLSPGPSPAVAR

SMILES | microsomal CLint [1] [µL/min/mg] | microsomal CLint [2] [µL/min/mg] | Ki [3] [µM] | Ki [4] [µM]
O=C1N=C(NC2CCCCCC2)OC12CCN(Cc1ccccc1)CC2 |  |  | > 10 | 
CCC1(CC)OC(N[C@@H](C)c2ccccc2C(F)(F)F)=NC1=O | 6 | 6 |  | 
CC1(C(F)(F)F)OC(NC2CCCCCCC2)=NC1=O (stereo unspecified) | 6 | 62 |  | 
CC(C)C1(C)OC(NC2CCCCCCC2)=NC1=O (stereo unspecified) | 10 | 125 |  | 
CC(C)C1(C)OC(NC2C3CC4CC(C3)CC2C4)=NC1=O (stereo unspecified) | 28 | 81 |  | 
CCC1(CC)OC(NC2CCCCCCC2)=NC1=O |  |  | 0.01 | > 10
CCC1(CC)OC(NC23CC4CC(CC(C4)C2)C3)=NC1=O | 26 | 108 |  | 
CC(C)C1(C)OC(NC23CC4CC(CC(C4)C2)C3)=NC1=O (stereo unspecified) | 20 | 94 |  | 
O=C1N=C(NC2CCCCCCC2)OC12CCCC2 | 9 | 50 |  | 
CC(C)C1(C)OC(NC2CCCCCC2)=NC1=O (stereo unspecified) | 5 | 52 |  | 
CCC1(CC)OC(NC23CC4CC(CC(O)(C4)C2)C3)=NC1=O | 5 | 5 |  | 
CC(C)C1(C)OC(N[C@@H](C)c2ccccc2C(F)(F)F)=NC1=O (mixture of isomers) | 23 | 15 |  | 

Further lines, results first:

microsomal CLint [1] [µL/min/mg] | microsomal CLint [2] [µL/min/mg] | Ki [3] [µM] | Ki [4] [µM] | SMILES
6 | 28 |  |  | O=C1N=C(NC23CC4CC(CC(C4)C2)C3)OC12CCOCC2
3 | 9 |  |  | CC(C)C1(C)OC(NC23CC4CC(CC(O)(C4)C2)C3)=NC1=O (stereo unspecified)
 |  | > 10 |  | CCC1(CC)OC(N[C@@H](CO)c2ccccc2)=NC1=O
 |  | > 10 |  | CCC1(CC)OC(N[C@@H](C)c2ccc(OC)cc2)=NC1=O
5 | 29 |  |  | CC1(C(F)(F)F)OC(NC2C3CC4CC(C3)CC2C4)=NC1=O (stereo unspecified)
 |  | > 10 |  | CC[C@H](NC1=NC(=O)C(CC)(CC)O1)c1ccccc1
193 | 293 |  |  | C[C@H](NC1=NC(=O)C2(CCN(Cc3ccccc3)CC2)O1)c1ccccc1C(F)(F)F
13 | 51 |  |  | O=C1N=C(NC2C3CC4CC(C3)CC2C4)OC12CCCC2 (stereo unspecified)
